CYP2C9 activ – human CYP2C9 activators, primary screen, biochemical, luminescence | Cytochrome P450 2C9 (Homo sapiens), P11712 | recombinant CYP2C9, luciferin-H conversion; stronger effect = higher value; factor 1 = untreated enzyme, 0 = blocked | activation factor at 5 µM | 96,000 compounds, 1.4% hits;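 active = activation factor of 2 or more for CYP2C9 at a 5 µM dose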;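 also: 0 = sulfaphenazole-blocked wells and 1 = vehicle-only wells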
Ecoli WT expand – growth inhibitors of wild-type E. coli, primary screen, strain BW25113, expanded library, OD600; 98,000 compounds, 0.15% hits; OD600 absorbance; growth inhibition, % at 100 µM;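 active = growth inhibition above about 50% at one test dose, limit read from the data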;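 also: growth measured after 20 h incubation at 37 °C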
CYP2C9 inhib – blockers of cytochrome P450 2C9 activity – biochemical, luminescence, ADME assay, primary screen; P11712; 96,000 compounds, 20% hits; CYP2C9 Supersomes, luciferin-H conversion; inhibition, % at 5 µM;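 active = blocking of liver enzyme CYP2C9 beyond about 50% at 5 µM, limit read from the data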
Ecoli tolC – growth inhibitors of E. coli tolC mutant, primary screen, strain BW25113 ΔtolC::kan, 384-well; OD615; growth inhibition, % at 10 µM (by protocol); 65,000 compounds, 2.2% hits; AID 573, 2007;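 active = growth inhibition at or above a cutoff equal to the mean over every tested compound plus 3 SD, cut at about 60% in these data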;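 also: growth measured after 20 h incubation at 37 °C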
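signal = optical density read at 615 nm | test system = E. coli ΔtolC::kan strain BW25113 | timing = 20 h compound exposure of bacteria at 37 °C | buffer or medium = LB medium plus 50 µg/mL kanamycin | compound dosing = 10 µM final, single dose | evaluation = % inhibition of E. coli growth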
CYP2C19 inh – blockers of cytochrome P450 2C19 activity – biochemical, luminescence, ADME assay, primary screen; P33261; CYP2C19 Supersomes, luciferin-H EGE luminescence, 30 min; 96,000 compounds, 21% hits; inhibition, % at 5 µM;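 active = CYP2C19 inhibition above a set limit at 5 µM in the primary screen, cut at about 50% in these data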;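 also: plate controls were negative control wells for no effect and 2.5 mM tranylcypromine positive control for full effect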
Target sequence (P33261 whole entry, looked up): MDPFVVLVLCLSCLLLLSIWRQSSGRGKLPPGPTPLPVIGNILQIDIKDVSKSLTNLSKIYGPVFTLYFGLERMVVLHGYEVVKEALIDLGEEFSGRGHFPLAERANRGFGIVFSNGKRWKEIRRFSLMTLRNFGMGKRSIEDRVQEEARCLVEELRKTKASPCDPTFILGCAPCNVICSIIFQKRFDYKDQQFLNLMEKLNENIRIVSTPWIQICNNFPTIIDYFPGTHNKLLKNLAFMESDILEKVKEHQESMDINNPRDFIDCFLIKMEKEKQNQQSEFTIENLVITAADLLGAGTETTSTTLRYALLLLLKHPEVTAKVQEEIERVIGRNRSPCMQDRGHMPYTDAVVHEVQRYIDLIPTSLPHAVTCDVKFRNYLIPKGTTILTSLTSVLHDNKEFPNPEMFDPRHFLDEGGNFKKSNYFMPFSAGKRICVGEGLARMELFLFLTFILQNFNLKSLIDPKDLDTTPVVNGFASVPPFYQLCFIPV
CYP2C19 activ – human CYP2C19 activators, primary screen, biochemical, luminescence | activation factor at 5 µM | Cytochrome P450 2C19 (Homo sapiens), P33261 | recombinant CYP2C19, luciferin-H EGE luminescence; stronger effect = higher value; 0 = fully inhibited enzyme, 1 = untreated enzyme | 96,000 tested, under 10 active;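 active = activation factor of at least 2 at 5 µM in the primary screen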;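 also: 0 = wells with 2.5 mM tranylcypromine and 1 = vehicle-only wells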
An asterisk follows results filed as active; · = no result given. Only a sample is shown.

SMILES	CYP2C9 activ	Ecoli WT expand	CYP2C9 inhib	Ecoli tolC	CYP2C19 inh	CYP2C19 activ
OCCOCC#CCN1CCOCC1	0.9	-3	6	-16	-7	1.1
Cc1nc2ccccc2n1C1CCN(Cc2nnnn2CCc2ccccc2)CC1	0.6	-6	44	10	31	0.7
COc1cccc(-n2nc(C(=O)N3CCC4(CC3)OCCO4)c3ccccc3c2=O)c1	0.6	3	36	-6	13	0.9
O=C(c1ccccc1)c1cn(CC(=O)N2CCCc3ccccc32)c2ccccc12	0.3	-16	74*	·	42	0.6
O=c1c2ccccc2[se]n1-c1ccccc1	·	·	·	20	·	·
Cc1cc(C)c(S(=O)(=O)NCC2CCC(C(=O)N3CCC4(CC3)OCCO4)CC2)c(C)c1 (stereo unspecified)	0.9	5	13	·	26	0.7
CC(=NCCN1CCCCC1)c1c(O)n(Cc2ccccc2)c(=O)[nH]c1=O	1.1	6	-10	0	-19	1.2
O=C(Cn1cc(C(=O)c2ccccc2)c2ccccc21)NCc1ccco1	0.2	-5	82*	20	82*	0.2
Nc1ccccc1C(=O)c1ccccc1	1	10	4	-9	24	0.8
CC1=[N+]([O-])C2(N)CCc3nonc3C2(O)C1 (stereo unspecified)	1.1	5	-5	-19	2	1
Cc1cc(N2C(=O)C3CCCN3C2c2ccccc2)no1 (stereo unspecified)	1.1	1	-6	-28	-13	1.1
COc1ccc(Br)cc1CN1CCN(CCO)CC1	0.7	6	26	-11	28	0.7
CCCCCCCC(=O)NC(Oc1ccccc1[N+](=O)[O-])C(Cl)(Cl)Cl (stereo unspecified)	0.7	3	28	·	26	0.7
CC(=NCCCN1CCCCC1)c1c(O)n(Cc2ccccc2)c(=O)[nH]c1=O	0.4	-5	59*	-11	41	0.6
Cc1nc2cc(C(F)(F)F)ccc2n1C1CCN(Cc2nnnn2Cc2cccs2)CC1	0.2	-11	79*	14	24	0.8
CN(C)c1ccc2c(c1)N=C(c1ccco1)OP2(=S)N1CCOCC1 (stereo unspecified)	0.8	-8	18	3	3	1
O=C(Cn1nc(Cc2cccnc2)c2ccccc2c1=O)N1CCC2(CC1)OCCO2	0.2	-3	80*	-14	22	0.8
CCn1c(=O)cc(SCC(=O)N2CCC3(CC2)OCCO3)c2ccccc21	2.2*	5	-120	8	39	0.6
Cc1cc(S(=O)(=O)NCC(C)C)ccc1OCC(=O)N1CCN(Cc2ccccc2)CC1	0.3	2	66*	15	50*	0.5
CCS(=O)(=O)N1CCCC(C(=O)N2CCC3(CC2)OCCO3)C1 (stereo unspecified)	0.9	-1	15	-24	58*	0.4
CC(=NCCC1=CCCCC1)c1c(O)n(C)c(=O)n(C)c1=O	0.5	0	50*	3	42	0.6
COc1cccc(C2=NOC(C(=O)N3CCC4(CC3)OCCO4)C2)c1 (stereo unspecified)	1	3	-2	-12	67*	0.3
Cc1c(C(=O)N2CCC3(CC2)OCCO3)sc2ncnc(N3CCN(c4ccccn4)CC3)c12	0.1	4	87*	4	62*	0.4
CCOC(=O)c1c(/N=C/c2c(O)n(-c3ccc(F)cc3)c(=S)[nH]c2=O)sc2c1CCCC2	0.6	2	37	·	-10	1.1
O=C1NC(=O)C(CCc2ccccn2)(Cc2ccc3c(c2)OCO3)C(=O)N1CCc1ccccc1 (stereo unspecified)	0.7	1	31	·	55*	0.4
SMILES	CYP2C9 activ	Ecoli WT expand	CYP2C9 inhib	Ecoli tolC	CYP2C19 inh	CYP2C19 activ
O=c1[nH]c(=O)n(CCc2ccccc2)c(O)c1C=NCc1ccc2c(c1)OCO2	0.8	-3	25	·	-26	1.3
C=CCn1c(O)c(C=Nc2ccc(OC)cc2C)c(=O)[nH]c1=O	0.9	8	12	-16	12	0.9
COc1cc(C)c(CN2CCN(c3ccccc3)CC2)cc1C	0.9	7	6	2	56*	0.4
O=P(O)(O)Cc1ccccc1OP(=O)(c1ccccc1)c1ccccc1	0.9	-2	11	-13	0	1
COc1ccc2c(c1OC)C(=O)OC2c1c(O)n(Cc2ccc(F)cc2)c(=O)[nH]c1=O (stereo unspecified)	0.7	4	28	-17	0	1
OC1(c2ccccc2F)CC2CCC(C1)N2CCN1CCOCC1 (stereo unspecified)	1.1	4	-9	-11	-8	1.1
OC12Oc3ccccc3C=C1N1CCC2CC1 (stereo unspecified)	1.1	-5	-15	-11	8	0.9
O=C1CC(N2CC=C(c3ccccc3)CC2)C(=O)N1c1ccc(F)cc1 (stereo unspecified)	0.4	5	62*	0	8	0.9
Fc1ccc2c(c1)nnn2C1CCN(Cc2ccccc2)CC1	0.7	8	26	-8	33	0.7
COC(=O)CC1(CC(=O)OC)C(=O)NC(=O)NC1=O	1.1	-3	-6	-13	-2	1
COc1ncccc1C(=O)NCC(CC(=O)O)c1ccccc1 (stereo unspecified)	0.7	-12	32	-8	6	0.9
COc1cc(Br)cc(CN2CCN(C)CC2)c1O	1.1	7	-7	-21	2	1
CC1(C)NCCN2C(=O)CSC21 (stereo unspecified)	1.1	3	-7	2	0	1
N#Cc1c(/N=C/c2c(O)n(Cc3ccco3)c(=O)[nH]c2=O)sc2c1CCCC2	0.9	8	13	-6	-5	1.1
C(#CCN1CCOCC1)COCc1ccccc1	1	-1	-3	2	1	1
CC1(C)COC(Nc2ccc(Cl)cc2)=N1	1	20	0	17	39	0.6
Fc1ccc2c(c1)nnn2C1CCN(Cc2nnnn2CCc2ccccc2)CC1	0.1	-1	95*	6	78*	0.2
Clc1ccc(COC(Cn2ccnc2)c2ccc(Cl)cc2Cl)cc1 (stereo unspecified)	·	·	·	100*	·	·
CCCSc1nc(O)c(CC)c(=O)n1C(C)CC (stereo unspecified)	0.8	2	17	50	22	0.8
